Test results from ChEMBL document CHEMBL1154674, “Synthesis and evaluation of three 18F-labeled aminophenylbenzothiazoles as amyloid imaging agents” (J Med Chem, 2009).

Key:
Type in all cases: ADME, organism-based
[1] = test system: Kidney; test: Drug level in NMRI mouse kidney assessed as standard uptake value at 3.7 MBq/mL, iv after 2 mins by gamma counting; conditions: in vivo
Procedure, shortened: (§1)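 Male NMRI mice (30-40 g) were anaesthetised with isoflurane. Each received 0.1 mL of HPLC-purified tracer, diluted in 0.9% NaCl to 3.7 MBq/mL (ethanol ≤10%), via a tail vein. Mice were decapitated at 2 or 60 min. Organs were dissected, weighed and γ-counted with background correction. SUV = (organ cpm/organ weight)/(total recovered counts/body weight). Blood mass was taken as 7% of body mass.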

[2] = Biodistribution in NMRI mouse spleen/pancreas at 3.7 MBq/mL, iv after 2 mins by gamma counting; conditions: in vivo
Procedure, shortened: (§2)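 Male NMRI mice (30-40 g) under isoflurane (1.5-2.5% in oxygen) got 0.1 mL of HPLC-purified tracer diluted with 0.9% NaCl to 3.7 MBq/mL (ethanol ≤10%) via tail vein. Mice were decapitated at 2 or 60 min p.i., and organs, blood and urine were weighed and γ-counted. Values are background-corrected %ID or %ID/g, with blood mass taken as 7% of body mass.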

[3] = test system: Cerebellum; test: Biodistribution in NMRI mouse cerebellum at 3.7 MBq/mL, iv after 60 mins by gamma counting; conditions: in vivo, 1 h; procedure, shortened: as §2
[4] = Biodistribution in NMRI mouse cerebrum assessed per gram of tissue at 3.7 MBq/mL, iv after 60 mins by gamma counting; conditions: in vivo, 1 h; procedure, shortened: as §2
[5] = test system: Lung; test: Biodistribution in NMRI mouse lung at 3.7 MBq/mL, iv after 60 mins by gamma counting; conditions: in vivo, 1 h; procedure, shortened: as §2
[6] = test system: Blood; test: Drug level in NMRI mouse blood assessed as standard uptake value at 3.7 MBq/mL, iv after 2 mins by gamma counting; conditions: in vivo; procedure, shortened: as §1
[7] = Drug level in NMRI mouse spleen/pancreas assessed as standard uptake value at 3.7 MBq/mL, iv after 2 mins by gamma counting; conditions: in vivo; procedure, shortened: as §1
[8] = test system: Liver; test: Biodistribution in NMRI mouse liver at 3.7 MBq/mL, iv after 2 mins by gamma counting; conditions: in vivo; procedure, shortened: as §2
[9] = test system: Liver; test: Biodistribution in NMRI mouse liver assessed per gram of tissue at 3.7 MBq/mL, iv after 2 mins by gamma counting; conditions: in vivo
[10] = test system: Cerebellum; test: Drug level in NMRI mouse cerebellum assessed as standard uptake value at 3.7 MBq/mL, iv after 60 mins by gamma counting; conditions: in vivo, 1 h; procedure, shortened: as §1
[11] = test system: Lung; test: Biodistribution in NMRI mouse lung assessed per gram of tissue at 3.7 MBq/mL, iv after 2 mins by gamma counting; conditions: in vivo; procedure, shortened: as §2
[12] = test system: Heart; test: Biodistribution in NMRI mouse heart assessed per gram of tissue at 3.7 MBq/mL, iv after 2 mins by gamma counting; conditions: in vivo; procedure, shortened: as §2
[13] = Drug level in NMRI mouse cerebrum assessed as standard uptake value at 3.7 MBq/mL, iv after 2 mins by gamma counting; conditions: in vivo; procedure, shortened: as §1
[14] = test system: Kidney; test: Biodistribution in NMRI mouse kidney assessed per gram of tissue at 3.7 MBq/mL, iv after 60 mins by gamma counting; conditions: in vivo, 1 h; procedure, shortened: as §2
[15] = test system: Stomach; test: Biodistribution in NMRI mouse stomach at 3.7 MBq/mL, iv after 2 mins by gamma counting; conditions: in vivo; procedure, shortened: as §2
[16] = test system: Kidney; test: Biodistribution in NMRI mouse kidney at 3.7 MBq/mL, iv after 2 mins by gamma counting; conditions: in vivo; procedure, shortened: as §2
[17] = test system: Cerebellum; test: Biodistribution in NMRI mouse cerebellum at 3.7 MBq/mL, iv after 2 mins by gamma counting; conditions: in vivo; procedure, shortened: as §2
[18] = test system: Liver; test: Biodistribution in NMRI mouse liver at 3.7 MBq/mL, iv after 60 mins by gamma counting; conditions: in vivo, 1 h; procedure, shortened: as §2
[19] = test system: Cerebellum; test: Biodistribution in NMRI mouse cerebellum assessed per gram of tissue at 3.7 MBq/mL, iv after 2 mins by gamma counting; conditions: in vivo; procedure, shortened: as §2
[20] = test system: Heart; test: Biodistribution in NMRI mouse heart at 3.7 MBq/mL, iv after 60 mins by gamma counting; conditions: in vivo, 1 h; procedure, shortened: as §2
[21] = test system: Stomach; test: Biodistribution in NMRI mouse stomach at 3.7 MBq/mL, iv after 60 mins by gamma counting; conditions: in vivo, 1 h; procedure, shortened: as §2
[22] = test system: Heart; test: Biodistribution in NMRI mouse heart assessed per gram of tissue at 3.7 MBq/mL, iv after 60 mins by gamma counting; conditions: in vivo, 1 h; procedure, shortened: as §2
[23] = test system: Liver; test: Biodistribution in NMRI mouse liver assessed per gram of tissue at 3.7 MBq/mL, iv after 60 mins by gamma counting; conditions: in vivo, 1 h; procedure, shortened: as §2
[24] = test system: Heart; test: Drug level in NMRI mouse heart assessed as standard uptake value at 3.7 MBq/mL, iv after 2 mins by gamma counting; conditions: in vivo; procedure, shortened: as §1
[25] = Biodistribution in NMRI mouse cerebrum assessed per gram of tissue at 3.7 MBq/mL, iv after 2 mins by gamma counting; conditions: in vivo; procedure, shortened: as §2
[26] = test system: Blood; test: Biodistribution in NMRI mouse blood at 3.7 MBq/mL, iv after 2 mins by gamma counting; conditions: in vivo; procedure, shortened: as §2
[27] = Biodistribution in NMRI mouse cerebrum at 3.7 MBq/mL, iv after 60 mins by gamma counting; conditions: in vivo, 1 h; procedure, shortened: as §2
[28] = test system: Heart; test: Drug level in NMRI mouse heart assessed as standard uptake value at 3.7 MBq/mL, iv after 60 mins by gamma counting; conditions: in vivo, 1 h; procedure, shortened: as §1
[29] = test system: Cerebellum; test: Drug level in NMRI mouse cerebellum assessed as standard uptake value at 3.7 MBq/mL, iv after 2 mins by gamma counting; conditions: in vivo; procedure, shortened: as §1
[30] = test system: Cerebellum; test: Biodistribution in NMRI mouse cerebellum assessed per gram of tissue at 3.7 MBq/mL, iv after 60 mins by gamma counting; conditions: in vivo, 1 h; procedure, shortened: as §2
[31] = Drug level in NMRI mouse cerebrum assessed as standard uptake value at 3.7 MBq/mL, iv after 60 mins by gamma counting; conditions: in vivo, 1 h; procedure, shortened: as §1
[32] = test system: Intestine; test: Biodistribution in NMRI mouse intestine at 3.7 MBq/mL, iv after 60 mins by gamma counting; conditions: in vivo, 1 h; procedure, shortened: as §2
[33] = Biodistribution in NMRI mouse cerebrum at 3.7 MBq/mL, iv after 2 mins by gamma counting; conditions: in vivo; procedure, shortened: as §2
[34] = test system: Liver; test: Drug level in NMRI mouse liver assessed as standard uptake value at 3.7 MBq/mL, iv after 60 mins by gamma counting; conditions: in vivo, 1 h; procedure, shortened: as §1
[35] = test system: Liver; test: Drug level in NMRI mouse liver assessed as standard uptake value at 3.7 MBq/mL, iv after 2 mins by gamma counting; conditions: in vivo; procedure, shortened: as §1
[36] = Biodistribution in NMRI mouse spleen/pancreas at 3.7 MBq/mL, iv after 60 mins by gamma counting; conditions: in vivo, 1 h; procedure, shortened: as §2
[37] = test system: Intestine; test: Biodistribution in NMRI mouse intestine at 3.7 MBq/mL, iv after 2 mins by gamma counting; conditions: in vivo; procedure, shortened: as §2
[38] = test system: Kidney; test: Biodistribution in NMRI mouse kidney assessed per gram of tissue at 3.7 MBq/mL, iv after 2 mins by gamma counting; conditions: in vivo; procedure, shortened: as §2
[39] = test system: Blood; test: Biodistribution in NMRI mouse blood assessed per gram of tissue at 3.7 MBq/mL, iv after 60 mins by gamma counting; conditions: in vivo, 1 h; procedure, shortened: as §2
[40] = Biodistribution in NMRI mouse spleen/pancreas assessed per gram of tissue at 3.7 MBq/mL, iv after 60 mins by gamma counting; conditions: in vivo, 1 h; procedure, shortened: as §2
[41] = test system: Lung; test: Biodistribution in NMRI mouse lung at 3.7 MBq/mL, iv after 2 mins by gamma counting; conditions: in vivo; procedure, shortened: as §2
[42] = Biodistribution in NMRI mouse urine at 3.7 MBq/mL, iv after 2 mins by gamma counting; conditions: in vivo; procedure, shortened: as §2
[43] = Biodistribution in NMRI mouse urine at 3.7 MBq/mL, iv after 60 mins by gamma counting; conditions: in vivo, 1 h; procedure, shortened: as §2

CN(C)c1ccc2nc(-c3ccc([18F])cc3)sc2c1
SUV [1]: 4.3
Drug uptake [2]: 1.5%
Drug uptake [3]: 0.22%
Drug uptake [4]: 1.94%
Drug uptake [5]: 0.6%
SUV [6]: 0.4
SUV [7]: 2
Drug uptake [8]: 41.9%
Drug uptake [9]: 18.9%
SUV [10]: 0.83
Drug uptake [11]: 8%
Drug uptake [12]: 7.4%
SUV [13]: 3.2
Drug uptake [14]: 6.5%
Drug uptake [15]: 1.4%
Drug uptake [16]: 8.5%
Drug uptake [17]: 0.77%
Drug uptake [18]: 18.9%
Drug uptake [19]: 9.23%
Drug uptake [20]: 0.2%
Drug uptake [21]: 1.2%
Drug uptake [22]: 1.3%
Drug uptake [23]: 8%
SUV [24]: 2.7
Drug uptake [25]: 8.84%
Drug uptake [26]: 2.8%
Drug uptake [27]: 0.65%
SUV [28]: 0.5
SUV [29]: 3.35
Drug uptake [30]: 2.24%
SUV [31]: 0.72
Drug uptake [32]: 28%
Drug uptake [33]: 2.95%
SUV [34]: 3
SUV [35]: 6.8
Drug uptake [36]: 0.3%
Drug uptake [37]: 10%
Drug uptake [38]: 11.7%
Drug uptake [39]: 0.9%
Drug uptake [40]: 1%
Drug uptake [41]: 2.2%
Drug uptake [42]: 0.1%
Drug uptake [43]: 7.6%

CNc1ccc2nc(-c3ccc([18F])cc3)sc2c1
SUV [1]: 4.3
Drug uptake [2]: 1.4%
Drug uptake [3]: 0.12%
Drug uptake [4]: 1.39%
Drug uptake [5]: 0.3%
SUV [6]: 0.2
SUV [7]: 2
Drug uptake [8]: 42.4%
SUV [10]: 0.44
Drug uptake [11]: 7.3%
Drug uptake [12]: 5.8%
SUV [13]: 4.1
Drug uptake [14]: 4.6%
Drug uptake [15]: 2.3%
Drug uptake [16]: 8.2%
Drug uptake [17]: 1.19%
Drug uptake [18]: 17.5%
Drug uptake [19]: 11.76%
Drug uptake [20]: 0.2%
Drug uptake [21]: 1.6%
Drug uptake [22]: 1%
Drug uptake [23]: 8.3%
SUV [24]: 2
Drug uptake [25]: 12.13%
Drug uptake [26]: 1.5%
Drug uptake [27]: 0.44%
SUV [28]: 0.4
SUV [29]: 3.97
Drug uptake [30]: 1.26%
SUV [31]: 0.48
Drug uptake [32]: 37.2%
Drug uptake [33]: 3.42%
SUV [34]: 2.8
SUV [35]: 7
Drug uptake [36]: 0.3%
Drug uptake [37]: 11%
Drug uptake [38]: 12.6%
Drug uptake [39]: 0.9%
Drug uptake [40]: 0.9%
Drug uptake [41]: 1.8%
Drug uptake [42]: 0.2%
Drug uptake [43]: 13%
